Measurements taken from ChEMBL document CHEMBL1136272, “Development of a presynaptic 5-HT1A antagonist” (Bioorg Med Chem Lett, 2003).

How the values were obtained:
[1] = test system: Rattus norvegicus; assay: In vivo motor activity determined in rat at 1.7 mg/kg of ip administration; format: functional; conditions: route intraperitoneal
Procedure, shortened: (§1)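 Rats dosed i.p. against a saline-treated control group. Social interaction time (s) and total motor activity (counts) were recorded in the same social-interaction session and reported as mean ± SEM, with significance tested against saline control.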

[2] = test system: Rattus norvegicus; assay: Social interaction time determined in vivo rat at 1.7 mg/kg of ip administration; format: functional; conditions: route intraperitoneal; procedure, shortened: as §1
[3] = biological target: T1, 5-hydroxytryptamine receptor 1A (Rattus norvegicus, UniProt P19327); assay: Inhibition of the 5-hydroxytryptamine 1A receptor in rat dorsal raphe
T1 sequence (P19327 whole entry): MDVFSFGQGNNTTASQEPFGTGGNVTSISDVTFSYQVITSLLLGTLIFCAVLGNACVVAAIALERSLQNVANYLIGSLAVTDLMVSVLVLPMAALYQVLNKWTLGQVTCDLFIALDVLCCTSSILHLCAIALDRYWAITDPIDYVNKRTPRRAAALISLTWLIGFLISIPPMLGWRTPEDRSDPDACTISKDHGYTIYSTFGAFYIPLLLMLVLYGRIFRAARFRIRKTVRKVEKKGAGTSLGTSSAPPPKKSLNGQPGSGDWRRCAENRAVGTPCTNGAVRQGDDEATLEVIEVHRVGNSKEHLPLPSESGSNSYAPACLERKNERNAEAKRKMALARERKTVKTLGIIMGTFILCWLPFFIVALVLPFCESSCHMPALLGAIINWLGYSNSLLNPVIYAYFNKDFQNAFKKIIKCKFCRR

[4] = biological target: 5-hydroxytryptamine receptor 1B (Rattus norvegicus, UniProt P28564); assay: Inhibitory concentration required against 5-hydroxytryptamine 1B receptor in rat striatum using [3H]5-HT; format: tissue-based
Chain of 5-hydroxytryptamine receptor 1B (P28564 whole entry): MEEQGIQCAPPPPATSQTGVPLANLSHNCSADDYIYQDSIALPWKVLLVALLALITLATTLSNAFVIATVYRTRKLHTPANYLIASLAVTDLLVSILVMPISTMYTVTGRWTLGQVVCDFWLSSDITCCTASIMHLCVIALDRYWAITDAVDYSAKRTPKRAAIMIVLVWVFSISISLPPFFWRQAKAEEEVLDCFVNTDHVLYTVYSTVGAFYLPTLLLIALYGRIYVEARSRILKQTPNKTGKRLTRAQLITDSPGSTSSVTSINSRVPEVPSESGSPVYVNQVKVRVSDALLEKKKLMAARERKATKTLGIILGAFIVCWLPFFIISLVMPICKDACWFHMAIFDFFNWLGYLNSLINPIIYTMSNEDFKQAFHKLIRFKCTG

[5] = biological target: Serotonin 2 (5-HT2) receptor (Rattus norvegicus, UniProt P30994+P08909+P14842); assay: Inhibitory concentration required against 5-hydroxytryptamine 2 receptor in rat cortex using [3H]spiperone
[6] = biological target: T2, Adrenergic receptor alpha-2 (Rattus norvegicus, UniProt P22086+P19328+P22909); assay: Inhibitory concentration required against Alpha-2 adrenergic receptor in rat cortex [3H]clonidine
T2 sequence (P22086 whole entry): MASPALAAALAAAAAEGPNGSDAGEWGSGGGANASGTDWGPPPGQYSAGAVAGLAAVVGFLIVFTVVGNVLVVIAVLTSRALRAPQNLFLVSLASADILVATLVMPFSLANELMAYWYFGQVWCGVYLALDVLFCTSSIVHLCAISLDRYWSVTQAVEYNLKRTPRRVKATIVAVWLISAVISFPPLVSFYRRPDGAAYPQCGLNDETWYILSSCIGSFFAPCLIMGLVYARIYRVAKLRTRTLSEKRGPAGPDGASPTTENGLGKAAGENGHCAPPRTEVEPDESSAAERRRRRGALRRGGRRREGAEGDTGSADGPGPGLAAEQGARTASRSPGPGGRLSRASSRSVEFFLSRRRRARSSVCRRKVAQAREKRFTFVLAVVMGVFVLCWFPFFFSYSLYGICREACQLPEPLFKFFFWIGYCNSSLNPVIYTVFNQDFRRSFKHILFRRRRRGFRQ
T2 sequence (P19328 whole entry): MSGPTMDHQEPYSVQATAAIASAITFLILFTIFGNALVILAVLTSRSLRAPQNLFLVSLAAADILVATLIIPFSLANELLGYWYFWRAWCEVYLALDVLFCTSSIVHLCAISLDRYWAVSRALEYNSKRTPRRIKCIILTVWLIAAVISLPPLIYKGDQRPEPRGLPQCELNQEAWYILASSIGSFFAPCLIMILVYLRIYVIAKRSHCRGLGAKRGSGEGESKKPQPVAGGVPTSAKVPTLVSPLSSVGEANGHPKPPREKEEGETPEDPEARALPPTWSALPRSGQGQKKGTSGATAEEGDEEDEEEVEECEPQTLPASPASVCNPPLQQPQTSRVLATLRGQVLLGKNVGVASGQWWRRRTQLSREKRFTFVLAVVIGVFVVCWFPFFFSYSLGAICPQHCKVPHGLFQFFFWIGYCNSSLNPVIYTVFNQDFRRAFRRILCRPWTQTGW
T2 sequence (P22909 whole entry): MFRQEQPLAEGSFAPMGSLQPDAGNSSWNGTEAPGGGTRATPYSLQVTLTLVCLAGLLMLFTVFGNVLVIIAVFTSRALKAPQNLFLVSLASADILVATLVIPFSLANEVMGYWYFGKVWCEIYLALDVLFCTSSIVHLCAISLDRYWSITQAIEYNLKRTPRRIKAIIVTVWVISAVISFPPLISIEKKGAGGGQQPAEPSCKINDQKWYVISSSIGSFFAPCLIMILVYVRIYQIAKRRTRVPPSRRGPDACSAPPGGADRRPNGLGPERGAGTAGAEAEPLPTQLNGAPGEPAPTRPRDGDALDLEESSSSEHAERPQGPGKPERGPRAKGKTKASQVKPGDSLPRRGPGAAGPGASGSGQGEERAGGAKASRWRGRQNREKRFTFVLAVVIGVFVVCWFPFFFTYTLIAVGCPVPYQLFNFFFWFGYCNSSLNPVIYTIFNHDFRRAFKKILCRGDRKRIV

[7] = biological target: T3, Adrenergic receptor alpha-1 (Rattus norvegicus, UniProt P15823+P23944+P43140); assay: Inhibitory concentration required against alpha-1 adrenergic receptor in rat cortex using [3H]-WB- 4101
T3 sequence (P15823 whole entry): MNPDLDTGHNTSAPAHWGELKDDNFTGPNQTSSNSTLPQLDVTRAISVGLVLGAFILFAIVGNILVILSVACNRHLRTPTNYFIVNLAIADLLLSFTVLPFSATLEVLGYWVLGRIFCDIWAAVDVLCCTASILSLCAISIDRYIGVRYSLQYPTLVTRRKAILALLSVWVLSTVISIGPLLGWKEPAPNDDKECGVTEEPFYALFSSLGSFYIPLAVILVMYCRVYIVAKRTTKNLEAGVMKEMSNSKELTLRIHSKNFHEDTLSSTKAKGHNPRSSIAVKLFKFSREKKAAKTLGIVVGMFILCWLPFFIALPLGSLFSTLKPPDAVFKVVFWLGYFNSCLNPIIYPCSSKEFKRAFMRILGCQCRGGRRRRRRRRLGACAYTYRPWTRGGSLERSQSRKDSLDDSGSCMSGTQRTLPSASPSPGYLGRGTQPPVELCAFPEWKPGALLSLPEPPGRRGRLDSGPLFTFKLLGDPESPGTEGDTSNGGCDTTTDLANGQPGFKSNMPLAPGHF
T3 sequence (P23944 whole entry): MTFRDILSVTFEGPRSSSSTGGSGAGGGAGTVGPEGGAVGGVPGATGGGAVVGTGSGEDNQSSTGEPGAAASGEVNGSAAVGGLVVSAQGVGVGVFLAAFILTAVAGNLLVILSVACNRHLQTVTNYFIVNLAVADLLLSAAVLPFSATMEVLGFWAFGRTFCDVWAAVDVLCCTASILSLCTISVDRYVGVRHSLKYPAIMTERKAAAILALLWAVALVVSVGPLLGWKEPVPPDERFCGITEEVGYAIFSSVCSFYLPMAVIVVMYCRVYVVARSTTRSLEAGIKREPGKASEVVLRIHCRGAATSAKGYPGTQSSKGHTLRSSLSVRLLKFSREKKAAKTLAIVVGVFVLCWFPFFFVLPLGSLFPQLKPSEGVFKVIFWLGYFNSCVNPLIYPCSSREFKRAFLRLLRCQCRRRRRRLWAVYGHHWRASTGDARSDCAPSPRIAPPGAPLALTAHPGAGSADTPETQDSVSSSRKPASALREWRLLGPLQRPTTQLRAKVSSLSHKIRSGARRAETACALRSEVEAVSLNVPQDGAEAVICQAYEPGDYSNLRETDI
T3 sequence (P43140 whole entry): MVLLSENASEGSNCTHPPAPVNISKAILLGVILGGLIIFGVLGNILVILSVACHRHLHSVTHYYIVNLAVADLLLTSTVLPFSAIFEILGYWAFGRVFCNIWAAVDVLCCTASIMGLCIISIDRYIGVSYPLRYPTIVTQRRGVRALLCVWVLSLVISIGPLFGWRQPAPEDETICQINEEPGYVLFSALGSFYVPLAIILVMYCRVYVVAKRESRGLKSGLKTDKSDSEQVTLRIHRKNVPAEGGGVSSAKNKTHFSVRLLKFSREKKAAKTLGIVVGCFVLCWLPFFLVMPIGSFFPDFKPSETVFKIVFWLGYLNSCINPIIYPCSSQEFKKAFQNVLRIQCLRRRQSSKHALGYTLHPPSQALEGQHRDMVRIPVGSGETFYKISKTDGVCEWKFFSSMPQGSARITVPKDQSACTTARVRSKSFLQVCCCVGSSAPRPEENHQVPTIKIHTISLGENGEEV

[8] = biological target: D(2) dopamine receptor (Rattus norvegicus, UniProt P61169); assay: Inhibitory concentration required against Dopamine receptor D2 in rat striatum; format: tissue-based
Chain of D(2) dopamine receptor (P61169 whole entry): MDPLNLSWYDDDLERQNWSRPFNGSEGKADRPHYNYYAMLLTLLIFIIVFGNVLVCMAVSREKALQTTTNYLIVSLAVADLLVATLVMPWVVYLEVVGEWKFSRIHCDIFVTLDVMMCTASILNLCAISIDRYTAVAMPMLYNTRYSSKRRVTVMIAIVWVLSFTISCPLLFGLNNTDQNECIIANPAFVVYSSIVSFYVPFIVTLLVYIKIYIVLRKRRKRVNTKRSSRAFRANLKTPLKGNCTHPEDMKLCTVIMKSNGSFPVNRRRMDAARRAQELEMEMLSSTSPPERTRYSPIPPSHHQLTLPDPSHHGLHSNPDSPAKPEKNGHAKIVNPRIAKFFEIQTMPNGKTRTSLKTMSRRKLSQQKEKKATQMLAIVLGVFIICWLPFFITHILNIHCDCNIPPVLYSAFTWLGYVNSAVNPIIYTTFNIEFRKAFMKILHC

[9] = test system: Rattus norvegicus; assay: In vivo motor activity determined in rat at 0.1 mg/kg of ip administration; format: functional; conditions: route intraperitoneal
Procedure, shortened: (§2)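 Rat social interaction paradigm with total motor activity counts recorded in the same session. All compounds were given ip, with a saline-treated control group. Combination arms gave a 0.1 mg/kg agent together with a second agent at 1 mg/kg, both ip. Social interaction time (s) and motor counts are reported as mean ± SEM, with significance tested against saline control.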

[10] = test system: Rattus norvegicus; assay: Social interaction time determined in vivo in rat at 0.1 mg/kg of ip administration; format: functional; conditions: route intraperitoneal; procedure, shortened: as §2
[11] = biological target: Sodium-dependent serotonin transporter (Rattus norvegicus, UniProt P31652); assay: Inhibitory concentration required against 5-HT uptake in rat cortex
Chain of Sodium-dependent serotonin transporter (P31652 whole entry): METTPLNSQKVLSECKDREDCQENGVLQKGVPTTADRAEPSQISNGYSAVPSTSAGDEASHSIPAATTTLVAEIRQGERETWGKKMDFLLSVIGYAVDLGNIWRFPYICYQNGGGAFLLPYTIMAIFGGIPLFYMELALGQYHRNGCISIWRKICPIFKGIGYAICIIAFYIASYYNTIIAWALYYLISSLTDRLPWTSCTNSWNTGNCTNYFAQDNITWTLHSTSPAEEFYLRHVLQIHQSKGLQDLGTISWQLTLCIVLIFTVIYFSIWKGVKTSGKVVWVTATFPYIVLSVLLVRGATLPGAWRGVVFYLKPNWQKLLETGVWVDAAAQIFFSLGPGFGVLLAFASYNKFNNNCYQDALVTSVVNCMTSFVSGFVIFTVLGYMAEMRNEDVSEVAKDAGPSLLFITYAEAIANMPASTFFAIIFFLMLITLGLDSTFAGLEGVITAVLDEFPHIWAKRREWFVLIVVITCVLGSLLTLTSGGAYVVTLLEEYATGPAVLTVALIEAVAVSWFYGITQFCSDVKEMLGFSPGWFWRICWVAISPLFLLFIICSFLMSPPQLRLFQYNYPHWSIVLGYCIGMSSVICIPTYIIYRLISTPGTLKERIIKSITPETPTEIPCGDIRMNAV

[12] = test system: Rattus norvegicus; assay: In vivo motor activity determined in rat at 1.7 + 1 mg/kg of ip administration; format: functional; conditions: route intraperitoneal; procedure, shortened: as §1
[13] = test system: Rattus norvegicus; assay: Social interaction time determined in vivo in rat at 1.7 + 1 mg/kg of ip administration; format: functional; conditions: route intraperitoneal; procedure, shortened: as §1
[14] = test system: Rattus norvegicus; assay: In vivo motor activity determined in rat at 1 mg/kg of ip administration; format: functional; conditions: route intraperitoneal; procedure, shortened: as §2
[15] = test system: Rattus norvegicus; assay: Social interaction time determined in vivo in rat at 1 mg/kg of ip administration; format: functional; conditions: route intraperitoneal; procedure, shortened: as §2

| SMILES | Motor activity [1] [Counts] | Time [2] [s] | IC50 [3] [nM] | IC50 [4] [nM] | IC50 [5] [nM] | IC50 [6] [nM] | IC50 [7] [nM] | IC50 [8] [nM] | Motor activity [9] [Counts] | Time [10] [s] | IC50 [11] [nM] | Motor activity [12] [Counts] | Time [13] [s] | Motor activity [14] [Counts] | Time [15] [s] |
| --- | --- | --- | --- | --- | --- | --- | --- | --- | --- | --- | --- | --- | --- | --- | --- |
| CN1C(=O)CN=C(c2ccccc2)c2cc(Cl)ccc21 [DIAZEPAM] | 5100 | 120 | – | – | – | – | – | – | – | – | – | – | – | – | – |
| OC1(c2ccc3c(c2)OCO3)CCC(N2CCN(Cc3ccccc3)CC2)CC1 (configuration not stated) | – | – | 20 | > 1000 | 11000 | 410 | 700 | 1700 | 4700 | 104 | > 1000 | – | – | – | – |
| CN1C(=O)CN=C(c2ccccc2)c2cc(Cl)ccc21.COc1cccc(CN2CCN(C3CCC(O)(c4ccc5c(c4)OCO5)CC3)CC2)c1 (configuration not stated) | – | – | – | – | – | – | – | – | – | – | – | 4900 | 113 | – | – |
| COc1cccc(CN2CCN(C3CCC(O)(c4ccc5c(c4)OCO5)CC3)CC2)c1 (configuration not stated) | – | – | 2.2 | > 100000 | 28000 | 1100 | 1500 | 4800 | – | – | 3000 | – | – | 5140 | 65 |
